We go through 2 compounds from ChEMBL document CHEMBL1828510, “Synthesis of 3-heteroarylthioquinoline derivatives and their in vitro antituberculosis and cytotoxicity studies” (Eur J Med Chem, 2011).

This assay concerns NIH3T3. Put plainly: Cytotoxicity against mouse NIH/3T3 cells after 48 hrs by MTT assay. The format is cell-based. The settings on record: NIH3T3, 48 h. Put shortly: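 NIH 3T3 mouse embryonic fibroblasts kept in DMEM + 10% FBS at 37 °C, 5% CO2. Seeded at 10,000 cells/well in medium with 5% FBS and left 24 h to attach. Compounds dissolved in DMSO, diluted in serum-free medium, serial concentrations, 48 h exposure, triplicates. MTT (5 mg/mL stock) added for 4 h, formazan taken up in DMSO, A570 read. Viability calculated as % of untreated control; IC50 taken from the dose curve.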
For orientation: Tetrazolium dyes change colour on reduction, which living cells bring about.

Turning to `Cc1nnc(Sc2c(-c3ccc(Cl)cc3)nc3ccccc3c2-c2ccccc2)s1`, 1260 µM corresponded to half-maximal inhibition (IC50).

`Cc1nnc(Sc2c(-c3ccc(Br)cc3)nc3ccccc3c2-c2ccccc2)s1`: the IC50 (as a rule, the concentration that inhibits the measured activity by half) was 2050 µM.
